Compound activity as filed in PubChem.
Sampled rows, rich in hits. Any-hit rate of the full collection: about 2.5%.
SENP1 FRET inh: SENP1 (human) catalytic domain inhibition; recombinant SENP1 catalytic domain, CyPet-SUMO1-YPet FRET cleavage; inhibition, % at 10 µM; 360,000 tested, 0.21% active;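 active = inhibition at least 30% at 10 µM, raw YFP signal under a set limit, fluorescence ratio 0.5 to 1.5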;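 also: 0% = enzyme with DMSO and 100% = no enzyme wells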
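System: Recombinant human SENP1 catalytic domain, His6-tagged | Incubation: Enzyme reaction for 50 min at room temperature, dark | Medium: Tris pH 8 with BME, BSA, NP40 and catalase | Also added: 25 nM SUMO1 FRET substrate | Compound: 10 µM single point, 0.5% DMSO | Measured by: FRET fluorescence in CFP and YFP emission channels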
SENP6 block: inhibitors of human SENP6 protease; 330,000 tested, 1.8% active; Q9GZR1; inhibition, % at 10 µM; Recombinant SENP6 catalytic domain, aminoluciferin luminescence;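 active = inhibition above about 50% at the single tested dose, limit read from the data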;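 also: plate controls were DMSO wells with enzyme for no effect and DMSO wells lacking enzyme for full effect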
Target sequence (Q9GZR1 628-1112 limits assumed): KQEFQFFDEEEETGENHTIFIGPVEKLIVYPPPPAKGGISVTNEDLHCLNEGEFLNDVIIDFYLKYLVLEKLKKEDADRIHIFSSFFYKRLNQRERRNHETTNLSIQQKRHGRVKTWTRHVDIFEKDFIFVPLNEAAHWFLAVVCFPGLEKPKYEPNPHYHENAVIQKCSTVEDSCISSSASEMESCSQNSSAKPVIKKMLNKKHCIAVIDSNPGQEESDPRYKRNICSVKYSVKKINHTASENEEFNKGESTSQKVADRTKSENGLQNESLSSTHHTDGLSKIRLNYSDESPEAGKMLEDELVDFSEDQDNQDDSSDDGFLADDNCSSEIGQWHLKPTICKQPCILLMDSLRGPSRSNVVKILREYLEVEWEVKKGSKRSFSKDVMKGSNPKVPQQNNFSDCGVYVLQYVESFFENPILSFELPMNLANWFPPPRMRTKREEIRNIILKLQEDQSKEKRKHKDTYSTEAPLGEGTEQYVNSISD
SENP8 block-1: inhibitors of human SENP8 protease. purified SENP8, Z-RLRGG-aminoluciferin cleavage, luminescence. inhibition, % at 10 µM. 330,000 tested, 1.2% active; in the data active = inhibition above about 50%
SENP8 block-2: inhibitors of human SENP8 protease; inhibition, % at 20 µM; 360,000 tested, 0.64% active; AID 602440; Q96LD8; recombinant SENP8, Nedd8 substrate fluorescence; in the data active = inhibition mostly above about 40%, no sharp cut-off; inactive = mostly below about 27%
SENP7 inh: SENP7 protease inhibition | recombinant SENP7, Z-RLRGG-aminoluciferin luminescence, 40 min | inhibition, % at 5 µM | 330,000 tested, 1.5% active;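 active = inhibition above about 50% at the single test dose, limit read from the data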;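 also: plate controls were DMSO with enzyme for no effect and no enzyme buffer wells for full effect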
SENP8 confirm: confirmation of human SENP8 protease inhibitors; shares compounds with SENP7 inh; Recombinant SENP8, Z-RLRGG-aminoluciferin luminescence, 60 min; inhibition, % at 12.5 µM; 6,200 tested, 40% active; AID 488912;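 active = mean inhibition across replicates above about 50%, limit read from the data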
SENP6 confirm: human SENP6 inhibition, confirmed | recombinant SENP6, Z-RLRGG-aminoluciferin luminescence | inhibition, % at 12.5 µM | AID 488915 | shares compounds with SENP7 inh | 6,200 tested, 58% active
SENP7 conf: human SENP7 inhibition, confirmed; inhibition, % at 12.5 µM; 6,200 tested, 69% active; recombinant SENP7, Z-RLRGG-aminoluciferin luminescence, 40 min; shares compounds with SENP7 inh; AID 488917
Casp3 SENP sel: selectivity test for SENP inhibitors: human caspase-3 inhibition; 6,200 tested, 60% active; inhibition, % at 12.5 µM; shares compounds with SENP7 inh; purified caspase-3, Z-DEVD-aminoluciferin luminescence, 60 min;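 active = mean inhibition above about 50%, limit read from the data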;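 also: plate controls were enzyme with DMSO for no effect and wells without caspase-3 for full effect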
SENP luc ctr: interferes with luciferase luminescence in SENP counter-screen; inhibition, % at 12.5 µM; AID 488919; 6,200 tested, 39% active; shares compounds with SENP7 inh; Pre-incubated SENP8/Z-RLRGG-aminoluciferin, luciferase luminescence interference;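 active = mean inhibition above about 50% when retested at one dose, limit read from the data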;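 also: plate controls were DMSO wells with completed reaction for no effect and substrate without enzyme for full effect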
An asterisk follows results filed as active.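 The calls were made as follows, unless noted: active = mean inhibition above about 50% in the one-dose retest (limit read from the data); inactive = the rest.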

COC(=O)c1ccc2nc(-c3cccc(N)c3)cn2c1 was read as SENP1 FRET inh -2.8, SENP6 block 23.5, SENP8 block-1 42.3, SENP8 block-2 -14.6, SENP7 inh 65.6*, SENP8 confirm 59.9*, SENP6 confirm 61.5*, SENP7 conf 86.3*, Casp3 SENP sel 86.1* and SENP luc ctr 68.7*.
Screening CSc1ccc(/C=C/C(=O)c2ccc(O)cc2)cc1 returned SENP1 FRET inh -38.9, SENP6 block 81.0*, SENP8 block-1 73.7*, SENP8 block-2 -172.7, SENP7 inh 34.0, SENP8 confirm 68.7*, SENP6 confirm 63.8*, SENP7 conf 41.6, Casp3 SENP sel 23.4 and SENP luc ctr 49.6.
Cc1c(OCc2ccc(C(=O)O)o2)ccc2c3c(c(=O)oc12)CCC3 was read as SENP1 FRET inh -32.1, SENP6 block 81.9*, SENP8 block-1 73.7*, SENP8 block-2 -152.7, SENP7 inh 7.8, SENP8 confirm 9.5, SENP6 confirm 84.4*, SENP7 conf 84.5*, Casp3 SENP sel 16.7 and SENP luc ctr 57.0*.
For COc1ccc(OCc2ccc(C(=O)O)cc2)cc1 the results were SENP1 FRET inh 1.5, SENP6 block 83.9*, SENP8 block-1 51.1*, SENP8 block-2 30.7, SENP7 inh 68.0*, SENP8 confirm 81.3*, SENP6 confirm 75.7*, SENP7 conf 94.4*, Casp3 SENP sel 62.3* and SENP luc ctr 78.0*.
`CC(C)(C)c1ccc(C(=O)C2CCCN(C(=O)c3ccccn3)C2)cc1` (centres undefined) gave SENP1 FRET inh 0.9, SENP6 block 5.3, SENP8 block-1 2.2, SENP8 block-2 4.8, SENP7 inh 101.6*, SENP8 confirm -8.7, SENP6 confirm -6.9, SENP7 conf -9.6, Casp3 SENP sel 0.0 and SENP luc ctr 4.4.
For Cc1ccsc1/C=N/NC(=O)c1ccccn1 the results were SENP1 FRET inh 2.0, SENP6 block 61.1*, SENP8 block-1 30.2, SENP8 block-2 -2.6, SENP7 inh 47.0, SENP8 confirm 49.6, SENP6 confirm 40.5, SENP7 conf 78.3*, Casp3 SENP sel 84.0* and SENP luc ctr 60.4*.
For Cc1ccc(NC(=O)C2(C)CCCN2C)cc1C (centres undefined) the results were SENP1 FRET inh -0.5 and SENP8 block-2 13.6.
`COc1ccc(S(=O)(=O)N2CCN(c3ccccn3)CC2)cc1[N+](=O)[O-]` gave SENP1 FRET inh 3.0, SENP6 block 85.4*, SENP8 block-1 2.3, SENP8 block-2 16.0, SENP7 inh 6.6, SENP8 confirm -3.9, SENP6 confirm -5.8, SENP7 conf -1.8, Casp3 SENP sel 7.9 and SENP luc ctr 4.8.
COc1ccc(C(C)(C)C)cc1NC(=O)CNc1cccc2ccccc12 was read as SENP1 FRET inh -20.8, SENP6 block 77.2*, SENP8 block-1 48.4, SENP8 block-2 -330.8, SENP7 inh 24.7, SENP8 confirm 11.7, SENP6 confirm 9.6, SENP7 conf 9.4, Casp3 SENP sel 3.8 and SENP luc ctr 2.1.
Screening Fc1ccccc1COc1ccc(-c2nnn(Cc3ccccc3F)n2)cc1 returned SENP1 FRET inh 0.9, SENP6 block -7.8, SENP8 block-1 -4.0, SENP8 block-2 17.8 and SENP7 inh -1.7.
